“And” between values parts separate entries of the source, which are not always exact repeats. Identical values can stand only once.
Columns and labels:
[1] = tested on: L1210; experiment: Antitumor efficacy against L1210 tumor cell line, activity is expressed as […] survival time (MST) at the dose of 6 mg/kg.; format: functional, organism-based; design: dose 6 mg/kg; conditions: Mus musculus
In short: (§1)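 Murine L-1210 leukemia, ascitic form, with compound given on day 1 (a single ip dose on day 1 in mg/kg in one table). Activity was scored as median survival time in days, with T/C relative to untreated controls. A cisplatin positive control was run in each test.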

[2] = tested on: B16; experiment: Antitumor efficacy against B-16 tumor cell line, activity is expressed as […] survival time (MST) at the dose of 1.6 mg/kg.; format: functional, organism-based; design: dose 1.6 mg/kg; conditions: Mus musculus
In short: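 Mice bearing B-16 tumor were dosed once daily on days 1–9. Read-out was median survival time in days, with T/C relative to control MST.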

[3] = tested on: M5076 (mouse); experiment: Antitumor efficacy against M5076 tumor cell line, activity is expressed as […] survival time (MST) at the dose of 4.8 mg/kg.
[4] = tested on: L1210; experiment: Antitumor efficacy against L1210 tumor cell line, activity is expressed as […] survival time (MST) at the dose of 10 mg/kg.; format: functional, organism-based; design: dose 10 mg/kg; conditions: Mus musculus; in short: as §1
[5] = tested on: L1210; experiment: Antitumor efficacy against L1210 tumor cell line, activity is expressed as […] survival time (MST) at the dose of 8 mg/kg.; format: functional, organism-based; design: dose 8 mg/kg; conditions: Mus musculus; in short: as §1
[6] = tested on: M5076; experiment: Antitumor efficacy against M5076 tumor cell line, activity is expressed as […] survival time (MST) at the dose of 4.8 mg/kg.; format: functional, organism-based; design: dose 4.8 mg/kg; conditions: Mus musculus
In short: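 M5076 tumor-bearing mice were dosed on days 1 and 4. Median survival time in days was recorded and T/C calculated against control MST.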

CISPLATIN showed an MST [1] of 150, an MST [2] of 213 and an MST [3] of 200. For the same sequence, the Survival time as % of untreated control (T/C) [4] was 193 (2×) and 200 (2×) and 186, the MST [5] was 186 and 167 and 164 and the MST [6] was 166.

Reference: ChEMBL document CHEMBL1124874, “Antitumor and DNA-binding properties of a group of oligomeric complexes of Pt(II) and Pt(IV)” (J Med Chem, 1990)
